# Measurements as given in ChEMBL document CHEMBL1154231, “Bioactive Nortriterpenoids from Schisandra grandiflora” (J Nat Prod, 2009).
# Tests used:
# [1] = Cytotoxicity against human C8166 cells by MTT assay; assay type: cell-based
# In short: (§1)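 HIV-1-induced cytopathic effect inhibition in permanent human T-cell line C8166, giving EC50. Cytotoxicity to uninfected C8166 cells run in parallel by MTT, giving CC50. Selectivity index taken as CC50/EC50. AZT served as positive control.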
# [2] = Selectivity index, ratio of CC50 for human C8166 cells to EC50 for HIV1; assay type: toxicity, cell-based; conditions: read-out: Ratio CC50/EC50; in short: as §1
# [3] = test system: Human immunodeficiency virus 1; assay: Antiviral activity against HIV1 infected in human C8166 cells assessed as inhibition of virus-induced cytopathic effect; assay type: functional, organism-based; conditions: Human immunodeficiency virus 1, C8166; in short: as §1
# HepG2 = assay: Cytotoxicity against human HepG2 cells after 48 hrs by sulforhodamine B assay; assay type: functional, cell-based; conditions: HepG2, 48 h
# K562 = assay: Cytotoxicity against human K562 cells after 48 hrs by sulforhodamine B assay; assay type: functional, cell-based; conditions: K562, 48 h
SMILES,CC50 [1] [µg/mL],selectivity ratio [2],EC50 [3] [µg/mL],IC50 (HepG2) [µg/mL],IC50 (K562) [µg/mL]
Cc1cn([C@H]2C[C@H](N=[N+]=[N-])[C@@H](CO)O2)c(=O)[nH]c1=O [ZIDOVUDINE],> 200,–,–,–,–
C[C@@H]1C(=O)[C@@]2(C)CC[C@]34C[C@]56OC(=O)C[C@H]5O[C@@](C)(CO)[C@@H]6[C@@H](O)C[C@H]3C(=O)[C@]3(O4)O[C@@]4(C[C@H](C)C(=O)O4)[C@@H]1[C@H]32 [SCHIGRANDILACTONE C],–,12.7,5.1,–,–
C[C@@H]1C(=O)[C@@]2(C)CC[C@]34C[C@]56OC(=O)C[C@H]5O[C@@](C)(CO)[C@@H]6CC[C@@]3(O)C(=O)[C@@]3(O[C@@]5(C[C@H](C)C(=O)O5)[C@@H]1[C@H]32)O4 [SCHIGRANDILACTONE A],–,1.1,80.2,0.19,0.13
C[C@@H]1C(=O)[C@@]2(C)CC[C@]34C[C@]56OC(=O)C[C@H]5O[C@@](C)(CO)[C@@H]6C[C@@H]5O[C@@]53C(=O)[C@@]3(O[C@@]5(C[C@H](C)C(=O)O5)[C@@H]1[C@H]32)O4 [SCHIGRANDILACTONE B],–,4,20.8,0.2,3.19
